Series [1] relates to SH-SY5Y. Briefly: Neuroprotection against H2O2-induced cell death in human SH-SY5Y cells assessed as cell viability at 1 uM preincubated for 6 hrs followed by H2O2 addition and measured after 24 hrs by MTT assay relative to control. The conditions noted are these: read-out: Activity. The series is classed as functional. A digest of the protocol:
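SH-SY5Y cells pretreated with 1 at 1 or 10 μM, then exposed to 600 μM H₂O₂. Viability by MTT, expressed as % of control. DMSO below 0.1%. Mean ± S.E.M. of three independent experiments.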

Series [2] has as its system SH-SY5Y. Briefly: Neuroprotection against H2O2-induced toxicity in human SH-SY5Y cells assessed as LDH release at 1 uM preincubated for 6 hrs followed by H2O2 addition and measured after 24 hrs (reference value: 339.93 +/- 3.66 U/L). The series is classed as functional. (In general: LDH in the medium is a marker of cell lysis.)
Series [3] relates to SH-SY5Y. Kind of series: Neuroprotection against H2O2-induced toxicity in human SH-SY5Y cells assessed as LDH release at 10 uM preincubated for 6 hrs followed by H2O2 addition and measured after 24 hrs (reference value: 339.93 +/- 3.66 U/L). The series is classed as functional. A digest of the protocol:
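Cells pretreated with test agent (1 or 10 μM), then 600 μM H₂O₂; plasma membrane damage read as LDH leakage into medium (U/L). DMSO below 0.1% in all groups. Mean ± S.E.M. of three independent experiments.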

Series [4] relates to SH-SY5Y. Briefly: Protection against H2O2-induced oxidative stress in human SH-SY5Y cells assessed as reactive oxygen species level at 1 uM preincubated for 6 hrs followed by H2O2 addition and measured after 24 hrs by DHE dye based flow cytometry (reference value: 18.6%). In kind it is functional. On the technique in general: A flow cytometer gives signals particle by particle.

Series [5] has as its system SH-SY5Y. Briefly: Induction of mitochondrial dysfunction in non-stimulated human SH-SY5Y cells assessed as mitochondrial membrane potential at 10 uM measured after 6 hrs by Rh123 staining based flow cytometry (reference value: 97.6 %). In kind it is cell-based.
The test system of series [6] is SH-SY5Y. Briefly: Protection against H2O2-induced apoptosis in human SH-SY5Y cells assessed as late apoptotic cells at 10 uM preincubated for 6 hrs followed by H2O2 addition and measured after 24 hrs by Annexin V-FITC/propidium iodide staining based flow cytometry (reference value: 77.5%). In kind it is functional.
A short description of series [7]: Induction of apoptosis in non-stimulated human SH-SY5Y cells assessed as viable cells at 10 uM measured after 6 hrs by Annexin V-FITC/propidium iodide staining based flow cytometry (reference value: 92.5%). In kind it is cell-based. Conditions: read-out: Activity.
Series [8] concerns SH-SY5Y. Briefly: Protection against H2O2-induced apoptosis in human SH-SY5Y cells assessed as decrease in ratio of Bax/Bcl2 expression preincubated for 6 hrs followed by H2O2 addition and measured after 24 hrs by Western blot analysis. The series is classed as functional, cell-based. The method, boiled down:
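Western blot of Bax, Bcl-2 and cleaved caspase-3 in SH-SY5Y after pretreatment (1, 10 μM) and 600 μM H₂O₂. β-actin internal standard; Bax/Bcl-2 ratio from densitometry. Mean ± S.E.M., three independent experiments.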
Background: In western blotting, separated proteins are transferred to a membrane and probed.

In series [9] the test system is SH-SY5Y. Kind of series: Induction of apoptosis in non-stimulated human SH-SY5Y cells assessed as effect on ratio of Bax/Bcl2 expression at 1 to 10 uM measured after 6 hrs by Western blot analysis. In kind it is cell-based. The method, boiled down:
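Bax, Bcl-2 and cleaved caspase-3 measured by western blot in SH-SY5Y cells given 1 alone, with β-actin as internal standard. Mean ± S.E.M. of three independent experiments.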

In series [10] the test system is Mus musculus. Briefly: Anti-parkinson's activity in MPTP-induced C57Bl/6 mouse model of Parkinson's disease assessed as increase in tyrosine hydroxylase expression in substantia nigra at 10 to 20 mg/kg, ig pretreated for 10 days followed by MPTP challenge measured 10 days post MPTP addition by DAB staining based immunohistochemistry method. In kind it is functional, organism-based. A digest of the protocol:
(§1)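 Tissue taken 10 days after MPTP injection from mice dosed orally with 1 (10 or 20 mg/kg). TH in SNpc and striatum by western blot, and by DAB immunostaining. Three of the mice per group analysed. Mean ± S.D., n = 6 mice/group.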

The subject of series [11] is Mus musculus. Kind of series: Anti-parkinson's activity in MPTP-induced C57Bl/6 mouse model of Parkinson's disease assessed as increase in tyrosine hydroxylase expression in striatum at 10 to 20 mg/kg, ig pretreated for 10 days followed by MPTP challenge measured 10 days post MPTP addition by DAB staining based immunohistochemistry method. In kind it is functional, organism-based. The method, boiled down: as §1

For series [12], the system named is Mus musculus. Briefly: Anti-parkinson's activity in MPTP-induced C57Bl/6 mouse model of Parkinson's disease assessed as decrease in cleaved caspase3 expression in substantia nigra at 10 to 20 mg/kg, ig pretreated for 10 days followed by MPTP challenge measured 10 days post MPTP addition by Western blot analysis. The series is classed as functional, organism-based. A digest of the protocol: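 Substantia nigra from MPTP mice. Bax, Bcl-2 and cleaved caspase-3 measured by western blot, with Bcl-2/Bax ratio by densitometry. Mean ± S.D., n = 6 mice/group.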

Series [13] deals with Mus musculus. Briefly: Anti-parkinson's activity in MPTP-induced C57Bl/6 mouse model of Parkinson's disease assessed as increase in SOD activity in substantia nigra administered intragastrically pretreated for 10 days followed by MPTP challenge measured 10 days post MPTP addition by xanthine oxidase method. The series is classed as functional, organism-based. A digest of the protocol: (§2)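 Striatum and SNpc from MPTP-treated mice dosed orally with 1 at 10 or 20 mg/kg. MDA level and SOD activity measured. Mean ± S.D., n = 6 mice/group.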

For series [14], the system named is Mus musculus. Kind of series: Anti-parkinson's activity in MPTP-induced C57Bl/6 mouse model of Parkinson's disease assessed as reduction in MDA level in striatum administered intragastrically pretreated for 10 days followed by MPTP challenge measured 10 days post MPTP addition by thiobarbituric acid method. The series is classed as functional, organism-based. The method, boiled down: as §2

The nature of series [15]: Half life in Sprague-Dawley rat at 5 mg/kg, iv by LC-MS/MS analysis. The series is classed as ADME, organism-based. The conditions noted are these: in vivo. A digest of the protocol: (§3)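 Male Sprague–Dawley rats dosed with 1 at 5 mg/kg i.v. (vehicle 5% DMSO, 2% F68, 93% saline) or 25 mg/kg p.o. (0.5% methylcellulose with 1% Tween 80). Orbital blood sampled at 0.083–24 h, 12 time points. Plasma PK parameters derived. Mean ± SD, n = 3.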

Series [16] in a line: MRT in Sprague-Dawley rat at 5 mg/kg, iv by LC-MS/MS analysis. Conditions: in vivo. The series is classed as ADME, organism-based. A digest of the protocol:
as §3

Series [17] is described as follows: Activation of PI3K/Akt/mTOR signaling in human SH-SY5Y cells assessed as up regulation of H2O2-induced HO-1 expression at 10 uM preincubated for 6 hrs followed by H2O2 addition and after 24 hrs in presence of PI3K/Akt/mTOR inhibitor LY294002 by Western blot analysis. In kind it is cell-based. A digest of the protocol:
(§4)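 SH-SY5Y cells preincubated 1 h with one inhibitor: SB203580 10 μM, LY294002 5 μM, U0126 10 μM, SP600125 5 μM or rapamycin 100 nM. Then 1 (10 μM) for 6 h, then 600 μM H₂O₂. HO-1 measured by western blot and densitometry. Mean ± S.E.M., three independent experiments.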

The nature of series [18]: Activation of PI3K/Akt/mTOR signaling in human SH-SY5Y cells assessed as up regulation of H2O2-induced HO-1 expression at 10 uM preincubated for 6 hrs followed by H2O2 addition and after 24 hrs in presence of PI3K/Akt/mTOR inhibitor rapamycin by Western blot analysis. In kind it is cell-based. The method, boiled down:
as §4

Series [19] can be described thus: Activation of PI3K/Akt/mTOR signaling in human SH-SY5Y cells assessed as up regulation of H2O2-induced HO-1 expression at 10 uM preincubated for 6 hrs followed by H2O2 addition and after 24 hrs in presence of MEK1/2 inhibitor U0126 by Western blot analysis. The series is classed as cell-based. The method, boiled down: as §4

Activity calls are given as the source filed them.

For orientation: half-life means the time needed for the level to fall by half in the phase considered. Read a high half-life as slow decline. The MRT is the average time that molecules of a dose stay in the body. On to `COC(=O)[C@H](Cc1ccccc1)NC(=O)/C=C/c1ccc(O)c(O)c1` [N-CAFFEOYL-PHENYLALANINE METHYL ESTER], for which the viability at 1 µM in series [1] turned out to be 68.3%. For the same compound, the Activity is 269.12 U/L in series [2]; 180.66 U/L in [3]; 14% in series [4]; 98.1% in series [5]; 4.3% in series [6]; “Dose-dependent effect” in [8]. In addition, the Activity result in series [9] is “Non-Toxic”; in series [13], “Dose-dependent effect”; in [14], “Dose-dependent effect”. Besides, the viability at 6 h, 10 µM in [7] was determined as 94.8%. For the same compound, the outcome in series [10], in [11], in series [12] and in series [19] was Active. The compound also gave a half-life in series [15] of 0.85 h. In [16], the MRT was determined as 1.45 h. In addition, the outcome in series [17] and in series [18] was inactive.

The values are drawn from ChEMBL document CHEMBL4308887, “Synthesis and biological evaluation of clovamide analogues with catechol functionality as potent Parkinson's disease agents in vitro and in vivo” (Bioorg Med Chem Lett, 2019).
